# Measurements from ChEMBL document CHEMBL1932971, “Synthesis of uriedo and thiouriedo derivatives of peptide conjugated heterocycles - A new class of promising antimicrobials” (2012).
# Numbered stars: 1 amine (or outer) side, 2 acyl side, 3 side chain; on linkers, the order of the positions; unused ones are H or OH. Peptide text beside a SMILES is read from it. * marks the point of attachment. Piperazinyl(4-(2,3-Cl2Ph)) = Clc1cccc(N2CCN(*)CC2)c1Cl; Thiocarbamoyl(N-4-ClPh) = S=C(Nc1ccc(Cl)cc1)*; NH(4-Cl-phenyl) = Clc1ccc(N*)cc1; X1 = Fc1ccc2c(C3CCN(*)CC3)noc2c1; NH(2-F-phenyl) = Fc1ccccc1N*; CO = O=C([*:1])[*:2]; OcHex = C1CCC(O*)CC1
# Columns and labels:
# Type in all cases: functional
# [1] = tested on: Klebsiella pneumoniae; test: Antibacterial activity against Klebsiella pneumoniae at 30 ug/ml after 24 hrs by agar well diffusion method; settings: read-out: DIZ
# Summary of the method: (§1)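 Agar well diffusion. Inocula were grown in nutrient broth at 37 °C for 24 h, then subcultured in nutrient broth at room temperature. Compounds were made as a 1 mg/mL DMSO stock and diluted to 30 µg/mL final. Nutrient agar plates were spread-inoculated and 6 mm wells each got 0.1 mL. Controls were amoxicillin (reference) and DMSO (negative). Incubation was 24 h at 37 °C. Inhibition zone was measured in mm as the mean of three determinations.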
# [2] = tested on: Fusarium oxysporum; test: Antifungal activity against Fusarium oxysporum after 72 hrs by microdilution method
# [3] = tested on: Aspergillus flavus; test: Ratio of bavistin MIC to compound MIC for Aspergillus flavus after 72 hrs by microdilution method
# [4] = tested on: Fusarium oxysporum; test: Antifungal activity against Fusarium oxysporum at 30 ug/ml after 72 hrs by agar well diffusion method; settings: read-out: DIZ
# Summary of the method: (§2)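 Fungal well diffusion. Inocula were subcultured in nutrient broth for one day, then spread on solidified medium. Compounds were made as a 1 mg/mL DMSO stock and diluted to 30 µg/mL final. Each 6 mm well got 0.1 mL. Controls were bavistin (reference) and DMSO (negative). Plates stood for 3 days at room temperature. Inhibition zone was measured in mm as the mean of three determinations.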
# [5] = tested on: Aspergillus niger; test: Antifungal activity against Aspergillus niger after 72 hrs by microdilution method
# [6] = tested on: Staphylococcus aureus; test: Antibacterial activity against coagulase-positive Staphylococcus aureus at 30 ug/ml after 24 hrs by agar well diffusion method; settings: read-out: DIZ; summary of the method: as §1
# [7] = tested on: Aspergillus flavus; test: Antifungal activity against Aspergillus flavus after 72 hrs by microdilution method
# [8] = tested on: Aspergillus flavus; test: Antifungal activity against Aspergillus flavus at 30 ug/ml after 72 hrs by agar well diffusion method; settings: read-out: DIZ; summary of the method: as §2
# [9] = tested on: Aspergillus niger; test: Ratio of bavistin MIC to compound MIC for Aspergillus niger after 72 hrs by microdilution method
# [10] = tested on: Xanthomonas oryzae; test: Antibacterial activity against Xanthomonas oryzae at 30 ug/ml after 24 hrs by agar well diffusion method; settings: read-out: DIZ
# [11] = tested on: Escherichia coli; test: Antibacterial activity against Escherichia coli at 30 ug/ml after 24 hrs by agar well diffusion method; settings: read-out: DIZ; summary of the method: as §1
# [12] = tested on: Aspergillus niger; test: Antifungal activity against Aspergillus niger at 30 ug/ml after 72 hrs by agar well diffusion method; settings: read-out: DIZ; summary of the method: as §2
# [13] = tested on: Fusarium oxysporum; test: Ratio of bavistin MIC to compound MIC for Fusarium oxysporum after 72 hrs by microdilution method
# [14] = tested on: Xanthomonas oryzae; test: Antibacterial activity against Xanthomonas oryzae after 24 hrs by microdilution method
# [15] = tested on: Escherichia coli; test: Antibacterial activity against Escherichia coli after 24 hrs by microdilution method
# [16] = tested on: Klebsiella pneumoniae; test: Antibacterial activity against Klebsiella pneumoniae after 24 hrs by microdilution method
# [17] = tested on: Staphylococcus aureus; test: Antibacterial activity against coagulase-positive Staphylococcus aureus after 24 hrs by microdilution method
Compound,zone of inhibition at 30 µg/mL [1],MIC [2],Ratio [3],zone of inhibition at 30 µg/mL [4],MIC [5],zone of inhibition at 30 µg/mL [6],MIC [7],zone of inhibition at 30 µg/mL [8],Ratio [9],zone of inhibition at 30 µg/mL [10],zone of inhibition at 30 µg/mL [11],zone of inhibition at 30 µg/mL [12],Ratio [13],MIC [14],MIC [15],MIC [16],MIC [17]
CC(C)[C@H](NC(=O)CNC(=O)[C@@H]1CCCN1C(=O)[C@H](Cc1ccccc1)NC(=O)CNC(=O)[C@H](CCC(=O)OC1CCCCC1)NC(=O)CNC(=O)Nc1ccccc1F)C(=O)NCC(=O)N[C@H](C(=O)N1CCC[C@H]1C(=O)NCC(=O)N[C@H](C(=O)NCC(=O)N[C@H](C(=O)N1CCC[C@H]1C(=O)NCC(=O)N[C@H](C(=O)NCC(=O)N[C@H](C(=O)N1CCC[C@H]1C(=O)NCC(=O)N[C@@H](Cc1ccccc1)C(=O)NCC(=O)N[C@@H](Cc1ccccc1)C(=O)N1CCC[C@H]1C(=O)NCC(=O)N[C@@H](Cc1ccccc1)C(=O)NCC(=O)N[C@@H](Cc1ccccc1)C(=O)N1CCC[C@H]1C(=O)N1CCC(c2noc3cc(F)ccc23)CC1)C(C)C)C(C)C)C(C)C)C(C)C)C(C)C ({NH(2-F-phenyl)-CO}-GE(OcHex)GFPGVGVPGVGVPGVGVPGFGFPGFGFP-X1),22 mm,1.5 µg/mL,10,44 mm,1.25 µg/mL,22 mm,1.25 µg/mL,43 mm,10,21 mm,24 mm,46 mm,10,,,,
CC(C)[C@H](NC(=O)CNC(=O)Nc1ccc(Cl)cc1)C(=O)NCC(=O)N[C@H](C(=O)N1CCC[C@H]1C(=O)N1CCC(c2noc3cc(F)ccc23)CC1)C(C)C ({NH(4-Cl-phenyl)-CO}-GVGVP-X1),29 mm,8.5 µg/mL,,32 mm,6.5 µg/mL,27 mm,7.5 µg/mL,29 mm,,26 mm,30 mm,33 mm,,8.5 µg/mL,9.25 µg/mL,6.75 µg/mL,8.75 µg/mL
CC(C)[C@H](NC(=O)CNC(=O)[C@@H]1CCCN1C(=O)[C@H](Cc1ccccc1)NC(=O)CNC(=O)[C@H](CCC(=O)OC1CCCCC1)NC(=O)CNC(=S)Nc1ccc(Cl)cc1)C(=O)NCC(=O)N[C@H](C(=O)N1CCC[C@H]1C(=O)NCC(=O)N[C@H](C(=O)NCC(=O)N[C@H](C(=O)N1CCC[C@H]1C(=O)NCC(=O)N[C@H](C(=O)NCC(=O)N[C@H](C(=O)N1CCC[C@H]1C(=O)NCC(=O)N[C@@H](Cc1ccccc1)C(=O)NCC(=O)N[C@@H](Cc1ccccc1)C(=O)N1CCC[C@H]1C(=O)NCC(=O)N[C@@H](Cc1ccccc1)C(=O)NCC(=O)N[C@@H](Cc1ccccc1)C(=O)N1CCC[C@H]1C(=O)N1CCC(c2noc3cc(F)ccc23)CC1)C(C)C)C(C)C)C(C)C)C(C)C)C(C)C ({Thiocarbamoyl(N-4-ClPh)}-GE(OcHex)GFPGVGVPGVGVPGVGVPGFGFPGFGFP-X1),19 mm,2.5 µg/mL,10,41 mm,1.75 µg/mL,17 mm,1.75 µg/mL,40 mm,10,17 mm,21 mm,45 mm,10,,,,
CC(C)[C@H](NC(=O)CNC(=S)Nc1ccc(Cl)cc1)C(=O)NCC(=O)N[C@H](C(=O)N1CCC[C@H]1C(=O)N1CCC(c2noc3cc(F)ccc23)CC1)C(C)C ({Thiocarbamoyl(N-4-ClPh)}-GVGVP-X1),30 mm,8 µg/mL,,31 mm,6 µg/mL,28 mm,6.75 µg/mL,30 mm,,32 mm,31 mm,34 mm,,8 µg/mL,8.75 µg/mL,6.5 µg/mL,8 µg/mL
"O=C(CNC(=O)Nc1ccccc1F)N[C@@H](Cc1ccccc1)C(=O)NCC(=O)N[C@@H](Cc1ccccc1)C(=O)N1CCC[C@H]1C(=O)N1CCN(c2cccc(Cl)c2Cl)CC1 ({NH(2-F-phenyl)-CO}-GFGFP-{Piperazinyl(4-(2,3-Cl2Ph))})",35 mm,5 µg/mL,,34 mm,4 µg/mL,33 mm,5.25 µg/mL,34 mm,,38 mm,37 mm,39 mm,,5.75 µg/mL,5.5 µg/mL,4 µg/mL,5 µg/mL
